In brackets after ≈: the same amount, converted by molar mass.
Legend:
Candida albicans [1] = assay: Antifungal activity against Candida albicans; assay type: functional
Outline: (§1)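 Broth microdilution in flat-bottom plates in RPMI 1640 with 2% glucose; inoculum 0.5 × 105 to 2.5 × 10^5 CFU/ml. MICs were read spectrophotometrically at 24 h. AMB endpoint: ≥90% growth reduction vs drug-free control well. Azole and CPF endpoint: 50% reduction in optical density. MFC was taken as the lowest concentration giving 99% killing.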

Nakaseomyces glabratus [2] = assay: Antifungal activity against Candida glabrata; assay type: functional; outline: as §1
Candida parapsilosis [3] = assay: Antifungal activity against Candida parapsilosis; assay type: functional; details: Lodderomyces parapsilosis; outline: as §1
Pichia kudriavzevii [4] = assay: Antifungal activity against Candida krusei; assay type: functional
Outline: (§2)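 EUCAST broth microdilution for yeasts in flat-bottom plates, RPMI 1640 with 2% glucose, inoculum 0.5 × 105 to 2.5 × 10^5 CFU/ml. […] MFC is the lowest concentration giving 99% killing.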

Clavispora lusitaniae [5] = assay: Antifungal activity against Candida lusitaniae; assay type: functional; outline: as §1
Candida tropicalis [6] = assay: Antifungal activity against Candida tropicalis; assay type: functional; outline: as §1
[7] = test system: Meyerozyma guilliermondii; assay: Antifungal activity against Candida guilliermondii; assay type: functional; outline: as §1
Saccharomyces cerevisiae [8] = assay: Antifungal activity against Saccharomyces cerevisiae; assay type: functional
Outline: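 Broth microdilution following EUCAST for fermentative yeasts, in flat-bottom plates with RPMI 1640 plus 2% glucose. Inoculum was 0.5 × 10^5 to 2.5 × 10^5 CFU/ml. End points were read spectrophotometrically at 24 h: ≥90% growth reduction versus a drug-free control for amphotericin B, and 50% OD reduction for azoles and caspofungin. MFC was the lowest concentration giving 99% killing.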

[9] = Antifungal activity against Cryptococcus neoformans var. neoformans; assay type: functional; details: Cryptococcus deneoformans
Outline: (§3)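 EUCAST yeast microdilution, modified for nonfermentative yeasts: plates were sealed and agitated at 350 rpm and 30°C for 48 h.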

Cryptococcus gattii [10] = assay: Antifungal activity against Cryptococcus neoformans var. gattii; assay type: functional, Cryptococcus bacillisporus; outline: as §3
Trichosporon inkin [11] = assay: Antifungal activity against Trichosporon inkin; assay type: functional
Outline: (§4)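 Nonfermentative yeasts were tested by the EUCAST microdilution recommendations with one change: plates were sealed and agitated at 350 rpm and 30°C for 48 h.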

Trichosporon asahii [12] = assay: Antifungal activity against Trichosporon asahii; assay type: functional; outline: as §4
Geotrichum candidum [13] = assay: Antifungal activity against Geotrichum candidum; assay type: functional
Aspergillus fumigatus [14] = assay: Antifungal activity against Aspergillus fumigatus; assay type: functional
Aspergillus terreus [15] = assay: Antifungal activity against Aspergillus terreus; assay type: functional
Aspergillus flavus [16] = assay: Antifungal activity against Aspergillus flavus; assay type: functional
Aspergillus niger [17] = assay: Antifungal activity against Aspergillus niger; assay type: functional
Rhizomucor = assay: Antifungal activity against Rhizomucor species; assay type: functional
Lichtheimia corymbifera = assay: Antifungal activity against Absidia corymbifera; assay type: functional
Absidia = assay: Antifungal activity against Absidia species; assay type: functional
[18] = Antifungal activity against Rhizopus microsporus var. oligosporus; assay type: functional
Outline: (§5)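 Broth microdilution following the EUCAST reference procedure for spore-forming moulds, in flat-bottom plates with RPMI 1640 plus 2% glucose. Inoculum was 2 × 10^5 to 5 × 10^5 CFU/ml. MICs were read visually at 24 and 48 h as 100% growth reduction versus a drug-free control for polyenes and azoles. MEC was used for caspofungin. Tests were run in duplicate and repeated twice.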

Rhizopus arrhizus = assay: Antifungal activity against Rhizopus oryzae; assay type: functional; outline: as §5
Rhizopus = assay: Antifungal activity against Rhizopus species; assay type: functional; outline: as §5
Mucor hiemalis = assay: Antifungal activity against Mucor hiemalis; assay type: functional
Mucor = assay: Antifungal activity against Mucor species; assay type: functional
Cunninghamella [19] = assay: Antifungal activity against Cunninghamella species; assay type: functional
Lomentospora prolificans = assay: Antifungal activity against Scedosporium prolificans; assay type: functional; outline: as §5
Scedosporium apiospermum = assay: Antifungal activity against Scedosporium apiospermum; assay type: functional; outline: as §5
Talaromyces marneffei = assay: Antifungal activity against Penicillium marneffei; assay type: functional
Penicillium sp. = assay: Antifungal activity against Penicillium species; assay type: functional
Fusarium solani = assay: Antifungal activity against Fusarium solani; assay type: functional
Fusarium oxysporum = assay: Antifungal activity against Fusarium oxysporum; assay type: functional
Sporothrix schenckii = assay: Antifungal activity against Sporothrix schenckii; assay type: functional; outline: as §5
Curvularia lunata = assay: Antifungal activity against Curvularia lunata; assay type: functional
Curvularia australiensis = assay: Antifungal activity against Bipolaris australiensis; assay type: functional
Outline: (§6)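 Dematiaceous fungi were tested by the EUCAST spore-forming mold reference procedure: flat-bottom microdilution plates, RPMI 1640 plus 2% glucose, inoculum 2 × 105 to 5 × 10^5 CFU/ml. Endpoints were read visually at 24 and 48 h. Polyenes and azoles: 100% growth reduction vs drug-free control. CPF: minimum effective concentration. Run in duplicate and repeated twice.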

[20] = Antifungal activity against Rhinocladiella aquaspersa; assay type: functional; outline: as §6
Candida albicans [21] = assay: Antifungal activity against Candida albicans by EUCAST method; assay type: functional; outline: as §1
Nakaseomyces glabratus [22] = assay: Antifungal activity against Candida glabrata by EUCAST method; assay type: functional; outline: as §1
Candida parapsilosis [23] = assay: Antifungal activity against Candida parapsilosis by EUCAST method; assay type: functional; details: Lodderomyces parapsilosis; outline: as §1
Pichia kudriavzevii [24] = assay: Antifungal activity against Candida krusei by EUCAST method; assay type: functional; outline: as §1
Clavispora lusitaniae [25] = assay: Antifungal activity against Candida lusitaniae by EUCAST method; assay type: functional; outline: as §1
Candida tropicalis [26] = assay: Antifungal activity against Candida tropicalis by EUCAST method; assay type: functional; outline: as §1
[27] = test system: Meyerozyma guilliermondii; assay: Antifungal activity against Candida guilliermondii by EUCAST method; assay type: functional; outline: as §1
Saccharomyces cerevisiae [28] = assay: Antifungal activity against Saccharomyces cerevisiae by EUCAST method; assay type: functional; outline: as §2
[29] = Antifungal activity against Cryptococcus neoformans var. neoformans by EUCAST method; assay type: functional; details: Cryptococcus deneoformans; outline: as §3
Cryptococcus gattii [30] = assay: Antifungal activity against Cryptococcus neoformans var. gattii by EUCAST method; assay type: functional, Cryptococcus bacillisporus; outline: as §3
Trichosporon inkin [31] = assay: Antifungal activity against Trichosporon inkin by EUCAST method; assay type: functional; outline: as §4
Trichosporon asahii [32] = assay: Antifungal activity against Trichosporon asahii by EUCAST method; assay type: functional; outline: as §4
Geotrichum candidum [33] = assay: Antifungal activity against Geotrichum candidum by EUCAST method; assay type: functional
Aspergillus fumigatus [34] = assay: Antifungal activity against Aspergillus fumigatus by EUCAST method; assay type: functional
Aspergillus terreus [35] = assay: Antifungal activity against Aspergillus terreus by EUCAST method; assay type: functional
Aspergillus flavus [36] = assay: Antifungal activity against Aspergillus flavus by EUCAST method; assay type: functional
Aspergillus niger [37] = assay: Antifungal activity against Aspergillus niger by EUCAST method; assay type: functional
Cunninghamella [38] = assay: Antifungal activity against Cunninghamella species by EUCAST method; assay type: functional

## C[C@@H](c1ncncc1F)[C@](O)(Cn1cncn1)c1ccc(F)cc1F [VORICONAZOLE]
Candida albicans [1]
  MFC: 0.06 µg/mL (≈ 0.172 µM)
Nakaseomyces glabratus [2]
  MFC: > 4 µg/mL
Candida parapsilosis [3]
  MFC: 0.06 µg/mL (≈ 0.172 µM)
Pichia kudriavzevii [4]
  MFC: 0.5 µg/mL (≈ 1.43 µM)
Clavispora lusitaniae [5]
  MFC: 0.06 µg/mL (≈ 0.172 µM)
Candida tropicalis [6]
  MFC: 0.12 µg/mL (≈ 0.344 µM)
[7]
  MFC: 0.25 µg/mL (≈ 0.716 µM)
Saccharomyces cerevisiae [8]
  MFC: > 4 µg/mL
[9]
  MFC: 0.06 µg/mL (≈ 0.172 µM)
Cryptococcus gattii [10]
  MFC: 0.125 µg/mL (≈ 0.358 µM)
Trichosporon inkin [11]
  MFC: 0.03 µg/mL (≈ 0.0859 µM)
Trichosporon asahii [12]
  MFC: > 8 µg/mL
Geotrichum candidum [13]
  MFC: > 4 µg/mL
Aspergillus fumigatus [14]
  MFC: 0.5 µg/mL (≈ 1.43 µM)
Aspergillus terreus [15]
  MFC: 1 µg/mL (≈ 2.86 µM)
Aspergillus flavus [16]
  MFC: 1 µg/mL (≈ 2.86 µM)
Aspergillus niger [17]
  MFC: 2 µg/mL (≈ 5.73 µM)
Rhizomucor
  MFC: > 8 µg/mL
Lichtheimia corymbifera
  MFC: > 8 µg/mL
Absidia
  MFC: > 8 µg/mL
[18]
  MFC: > 8 µg/mL
Rhizopus arrhizus
  MFC: > 8 µg/mL
Rhizopus
  MFC: > 8 µg/mL
Mucor hiemalis
  MFC: > 8 µg/mL
Mucor
  MFC: > 8 µg/mL
Cunninghamella [19]
  MFC: > 8 µg/mL
Lomentospora prolificans
  MFC: > 8 µg/mL
Scedosporium apiospermum
  MFC: > 8 µg/mL
Talaromyces marneffei
  MFC: > 8 µg/mL
Penicillium sp.
  MFC: > 8 µg/mL
Fusarium solani
  MFC: > 8 µg/mL
Fusarium oxysporum
  MFC: > 8 µg/mL
Sporothrix schenckii
  MFC: > 8 µg/mL
Curvularia lunata
  MFC: > 8 µg/mL
Curvularia australiensis
  MFC: > 8 µg/mL
[20]
  MFC: > 8 µg/mL
Candida albicans [21]
  MIC: 0.13 µg/mL (≈ 0.372 µM)
Nakaseomyces glabratus [22]
  MIC: 1.66 µg/mL (≈ 4.75 µM)
Candida parapsilosis [23]
  MIC: 0.08 µg/mL (≈ 0.229 µM)
Pichia kudriavzevii [24]
  MIC: 0.53 µg/mL (≈ 1.52 µM)
Clavispora lusitaniae [25]
  MIC: 0.07 µg/mL (≈ 0.2 µM)
Candida tropicalis [26]
  MIC: 0.48 µg/mL (≈ 1.37 µM)
[27]
  MIC: 0.24 µg/mL (≈ 0.687 µM)
Saccharomyces cerevisiae [28]
  MIC: 0.29 µg/mL (≈ 0.83 µM)
[29]
  MIC: 0.05 µg/mL (≈ 0.143 µM)
Cryptococcus gattii [30]
  MIC: 0.05 µg/mL (≈ 0.143 µM)
Trichosporon inkin [31]
  MIC: 0.05 µg/mL (≈ 0.143 µM)
Trichosporon asahii [32]
  MIC: 0.04 µg/mL (≈ 0.115 µM)
Geotrichum candidum [33]
  MIC: 0.25 µg/mL (≈ 0.716 µM)
Aspergillus fumigatus [34]
  MIC: 0.36 µg/mL (≈ 1.03 µM)
Aspergillus terreus [35]
  MIC: 0.29 µg/mL (≈ 0.83 µM)
Aspergillus flavus [36]
  MIC: 0.41 µg/mL (≈ 1.17 µM)
Aspergillus niger [37]
  MIC: 0.33 µg/mL (≈ 0.945 µM)
Cunninghamella [38]
  MIC: > 8 µg/mL
